# Experimental data taken from ChEMBL document CHEMBL1275595, “Antimicrobial activity of a halocidin-derived peptide resistant to attacks by proteases” (2010).
# Active and inactive are the calls of the source. No cut-off for these calls is given here. Numbered stars: 1 amine (or outer) side, 2 acyl side, 3 side chain; on linkers, the order of the positions; unused ones are H or OH. Bridge positions count the residues as written; N and C are the ends. Square brackets hold non-standard residues; d marks the D form. Peptide text beside a SMILES is read from it. I, II: the chains in the order shown. Gly(αS-SH) = O=C([C@@H](N[*:1])S[*:3])[*:2]; Nva(4-oxo) = CC(=O)C[C@H](N)C(=O)O
# Key:
# Staphylococcus aureus [1] = experiment: Antimicrobial activity against methicillin-resistant Staphylococcus aureus CCARM 3696 by radial diffusion assay incubated with chymotrypsin; type: functional, organism-based
# Staphylococcus aureus [2] = experiment: Antimicrobial activity against methicillin-resistant Staphylococcus aureus CCARM 3696 by radial diffusion assay incubated with trypsin; type: functional, organism-based
# Bacillus subtilis = experiment: Antimicrobial activity against Bacillus subtilis KCTC 2213 after 18 hrs by broth dilution method; type: functional; conditions: KCTC 2213, 18 h
# Procedure, shortened: (§1)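 Broth microdilution following CLSI recommendations. Bacteria were grown overnight to stationary phase in Mueller-Hinton broth, then diluted in fresh MHB to 2 × 10^5 CFU/ml. Peptide or antibiotic stocks of 640 μg/ml in 0.01% acetic acid were serially 2-fold diluted to 10 μg/ml, and each was added to the bacterial suspension at 11 μl per 100 μl. Plates were incubated 18 h at 37°C. MIC was taken as the lowest concentration giving no visible turbidity, in triplicate.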
# Micrococcus luteus = experiment: Antimicrobial activity against Micrococcus luteus KCTC 9341 after 18 hrs by broth dilution method; type: functional; conditions: KCTC 9341, 18 h; procedure, shortened: as §1
# Citrobacter freundii = experiment: Antimicrobial activity against Citrobacter freundii KCTC 2359 after 18 hrs by broth dilution method; type: functional; conditions: KCTC 2359, 18 h; procedure, shortened: as §1
# Salmonella enterica = experiment: Antimicrobial activity against Salmonella enterica KCTC 2930 after 18 hrs by broth dilution method; type: functional; conditions: KCTC 2930, 18 h; procedure, shortened: as §1
# Listeria monocytogenes = experiment: Antimicrobial activity against Listeria monocytogenes KCTC 19111 after 18 hrs by broth dilution method; type: functional; conditions: KCTC 19111, 18 h; procedure, shortened: as §1
# Staphylococcus aureus [3] = experiment: Antimicrobial activity against methicillin-resistant Staphylococcus aureus CCARM 3696 after 18 hrs by broth dilution method; type: functional; conditions: CCARM 3696, 18 h
# Procedure, shortened: (§2)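 Broth dilution per CLSI. Bacteria were grown overnight to stationary phase in Mueller-Hinton broth and diluted in fresh MHB to 2 × 10^5 CFU/ml. Stocks at 640 μg/ml in 0.01% acetic acid were 2-fold serially diluted to 10 μg/ml, and 11 μl was added to 100 μl of bacteria. After 18 h at 37°C, MIC was the lowest concentration with no visible turbidity. Run in triplicate.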
# Pseudomonas aeruginosa = experiment: Antimicrobial activity against multidrug-resistant Pseudomonas aeruginosa CCARM 2161 after 18 hrs by broth dilution method; type: functional; conditions: CCARM 2161, 18 h; procedure, shortened: as §2
# Enterococcus faecium = experiment: Antimicrobial activity against vancomycin-resistant Enterococcus faecium CCARM 5028 after 18 hrs by broth dilution method; type: functional; conditions: CCARM 5028, 18 h; procedure, shortened: as §2
# Escherichia coli = experiment: Antimicrobial activity against Escherichia coli KCTC 1039 after 18 hrs by broth dilution method; type: functional; conditions: KCTC 1039, 18 h; procedure, shortened: as §1
# Klebsiella oxytoca = experiment: Antimicrobial activity against Klebsiella oxytoca KCTC 1686 after 18 hrs by broth dilution method; type: functional; conditions: KCTC 1686, 18 h; procedure, shortened: as §1
SMILES,Activity (Staphylococcus aureus [1]),Activity (Staphylococcus aureus [2]),MIC (Bacillus subtilis) [µg/mL],MIC (Micrococcus luteus) [µg/mL],MIC (Citrobacter freundii) [µg/mL],MIC (Salmonella enterica) [µg/mL],MIC (Listeria monocytogenes) [µg/mL],MIC (Staphylococcus aureus [3]) [µg/mL],MIC (Pseudomonas aeruginosa) [µg/mL],MIC (Enterococcus faecium) [µg/mL],MIC (Escherichia coli) [µg/mL],MIC (Klebsiella oxytoca) [µg/mL]
CC(C)C[C@H](NC(=O)[C@H](CC(C)C)NC(=O)[C@H](C)NC(=O)[C@H](CC(N)=O)NC(=O)[C@H](CC(C)C)NC(=O)[C@H](Cc1c[nH]c2ccccc12)NC(=O)[C@@H](N)CCCCN)C(=O)O (H-KWLNALL-OH),inactive,,,,,,,,,,,
CC(C)C[C@H](NC(=O)CNC(=O)[C@H](Cc1cnc[nH]1)NC(=O)[C@@H](N)Cc1cnc[nH]1)C(=O)N[C@@H](CC(N)=O)C(=O)N[C@@H](CSSC[C@H](NC(=O)[C@H](CC(N)=O)NC(=O)[C@H](CC(C)C)NC(=O)CNC(=O)[C@H](Cc1cnc[nH]1)NC(=O)[C@@H](N)Cc1cnc[nH]1)C(=O)N[C@@H](C)C(=O)N[C@@H](CCCCN)C(=O)NCC(=O)N[C@H](C(=O)N[C@@H](CC(C)C)C(=O)N[C@@H](C)C(N)=O)C(C)C)C(=O)N[C@@H](C)C(=O)N[C@@H](CCCCN)C(=O)NCC(=O)N[C@H](C(=O)N[C@@H](CC(C)C)C(=O)N[C@@H](C)C(N)=O)C(C)C (I: H-HHGLNCAKGVLA-NH2 / II: H-HHGLNCAKGVLA-NH2; disulfide I:6-II:6),Active,,,,,,,,,,,
CC(C)C[C@H](NC(=O)CNC(=O)[C@H](Cc1cnc[nH]1)NC(=O)[C@H](Cc1cnc[nH]1)NC(=O)[C@H](CC(C)C)NC(=O)[C@H](CC(C)C)NC(=O)[C@H](C)NC(=O)[C@H](CC(N)=O)NC(=O)[C@H](CC(C)C)NC(=O)[C@H](Cc1c[nH]c2ccccc12)NC(=O)[C@@H](N)CCCCN)C(=O)N[C@@H](CC(N)=O)C(=O)N[C@@H](CSSC[C@H](NC(=O)[C@H](CC(N)=O)NC(=O)[C@H](CC(C)C)NC(=O)CNC(=O)[C@H](Cc1cnc[nH]1)NC(=O)[C@H](Cc1cnc[nH]1)NC(=O)[C@H](CC(C)C)NC(=O)[C@H](CC(C)C)NC(=O)[C@H](C)NC(=O)[C@H](CC(N)=O)NC(=O)[C@H](CC(C)C)NC(=O)[C@H](Cc1c[nH]c2ccccc12)NC(=O)[C@@H](N)CCCCN)C(=O)N[C@@H](C)C(=O)N[C@@H](CCCCN)C(=O)O)C(=O)N[C@@H](C)C(=O)N[C@@H](CCCCN)C(=O)O (I: H-KWLNALLHHGLNCAK-OH / II: H-KWLNALLHHGLNCAK-OH; disulfide I:13-II:13),,Active,,,,,,,,,,
CC(C)C[C@H](NC(=O)CNC(=O)[C@H](Cc1cnc[nH]1)NC(=O)[C@H](Cc1cnc[nH]1)NC(=O)[C@H](CC(C)C)NC(=O)[C@H](CC(C)C)NC(=O)[C@H](C)NC(=O)[C@H](CC(N)=O)NC(=O)[C@H](CC(C)C)NC(=O)[C@H](Cc1c[nH]c2ccccc12)NC(=O)[C@@H](N)CCCCN)C(=O)N[C@@H](CC(N)=O)C(=O)N[C@@H](CSS[C@H](NC(=O)[C@H](CC(N)=O)NC(=O)[C@H](CC(C)C)NC(=O)CNC(=O)[C@H](Cc1cnc[nH]1)NC(=O)[C@H](Cc1cnc[nH]1)NC(=O)[C@H](CC(C)C)NC(=O)[C@H](CC(C)C)NC(=O)[C@H](C)NC(=O)[C@H](CC(N)=O)NC(=O)[C@H](CC(C)C)NC(=O)[C@@H](N)Cc1c[nH]c2ccccc12)C(=O)N[C@@H](C)C(=O)N[C@@H](CCCCN)C(=O)O)C(=O)N[C@@H](C)C(=O)N[C@@H](CCCCN)C(=O)O (I: H-KWLNALLHHGLNCAK-OH / II: H-WLNALLHHGLN[Gly(αS-SH)]AK-OH; disulfide I:13-II:12),,Active,,,,,,,,,,
CC(C)C[C@H](NC(=O)CNC(=O)[C@H](Cc1cnc[nH]1)NC(=O)[C@H](Cc1cnc[nH]1)NC(=O)[C@H](CC(C)C)NC(=O)[C@H](CC(C)C)NC(=O)[C@H](C)N)C(=O)N[C@@H](CC(N)=O)C(=O)N[C@@H](CSSC[C@H](NC(=O)[C@H](CC(N)=O)NC(=O)[C@H](CC(C)C)NC(=O)CNC(=O)[C@H](Cc1cnc[nH]1)NC(=O)[C@H](Cc1cnc[nH]1)NC(=O)[C@H](CC(C)C)NC(=O)[C@H](CC(C)C)NC(=O)[C@H](C)NC(=O)[C@H](CC(N)=O)NC(=O)[C@H](CC(C)C)NC(=O)[C@H](Cc1c[nH]c2ccccc12)NC(=O)[C@@H](N)CCCCN)C(=O)N[C@@H](C)C(=O)N[C@@H](CCCCN)C(=O)NCC(=O)N[C@H](C(=O)N[C@@H](CC(C)C)C(=O)N[C@@H](C)C(N)=O)C(C)C)C(=O)N[C@@H](C)C(=O)N[C@@H](CCCCN)C(=O)NCC(=O)N[C@H](C(=O)N[C@@H](CC(C)C)C(=O)N[C@@H](C)C(N)=O)C(C)C (I: H-KWLNALLHHGLNCAKGVLA-NH2 / II: H-ALLHHGLNCAKGVLA-NH2; disulfide I:13-II:9),,,4,8,8,4,4,8,8,4,4,4
CC(C)C[C@H](NC(=O)CNC(=O)[C@H](Cc1cnc[nH]1)NC(=O)[C@H](Cc1cnc[nH]1)NC(=O)[C@H](CC(C)C)NC(=O)[C@H](CC(C)C)NC(=O)[C@H](C)NC(=O)[C@H](CC(N)=O)NC(=O)[C@H](CC(C)C)NC(=O)[C@H](Cc1c[nH]c2ccccc12)NC(=O)[C@@H](N)CCCCN)C(=O)N[C@@H](CC(N)=O)C(=O)N[C@@H](CSSC[C@H](NC(=O)[C@H](CC(N)=O)NC(=O)[C@H](CC(C)C)NC(=O)CNC(=O)[C@H](Cc1cnc[nH]1)NC(=O)[C@H](Cc1cnc[nH]1)NC(=O)[C@H](CC(C)C)NC(=O)[C@H](CC(C)C)NC(=O)[C@H](C)NC(=O)[C@H](CC(N)=O)NC(=O)[C@H](CC(C)C)NC(=O)[C@H](Cc1c[nH]c2ccccc12)NC(=O)[C@@H](N)CCCCN)C(=O)N[C@@H](C)C(=O)N[C@@H](CCCCN)C(=O)NCC(=O)N[C@H](C(=O)N[C@@H](CC(C)C)C(=O)N[C@@H](C)C(N)=O)C(C)C)C(=O)N[C@@H](C)C(=O)N[C@@H](CCCCN)C(=O)O (I: H-KWLNALLHHGLNCAKGVLA-NH2 / II: H-KWLNALLHHGLNCAK-OH; disulfide I:13-II:13),,Active,,,,,,,,,,
CC(=O)C[C@H](NC(=O)[C@H](CC(C)C)NC(=O)CNC(=O)[C@H](Cc1cnc[nH]1)NC(=O)[C@H](Cc1cnc[nH]1)NC(=O)[C@H](CC(C)C)NC(=O)[C@H](CC(C)C)NC(=O)[C@H](C)NC(=O)[C@H](CC(N)=O)NC(=O)[C@H](CC(C)C)NC(=O)[C@@H](N)Cc1c[nH]c2ccccc12)C(=O)N[C@@H](CSSC[C@H](NC(=O)[C@H](CC(N)=O)NC(=O)[C@H](CC(C)C)NC(=O)CNC(=O)[C@H](Cc1cnc[nH]1)NC(=O)[C@H](Cc1cnc[nH]1)NC(=O)[C@H](CC(C)C)NC(=O)[C@H](CC(C)C)NC(=O)[C@H](C)NC(=O)[C@H](CC(N)=O)NC(=O)[C@H](CC(C)C)NC(=O)[C@@H](N)Cc1c[nH]c2ccccc12)C(=O)N[C@@H](C)C(=O)N[C@@H](CCCCN)C(=O)O)C(=O)N[C@@H](C)C(=O)N[C@@H](CCCCN)C(=O)O (I: H-WLNALLHHGL[Nva(4-oxo)]CAK-OH / II: H-WLNALLHHGLNCAK-OH; disulfide I:12-II:12),,inactive,,,,,,,,,,
C[C@H]1[C@H](NC(=O)/C(=N\OC(C)(C)C(=O)O)c2csc(N)n2)C(=O)N1S(=O)(=O)O [AZTREONAM],,,> 64,> 64,4,> 64,< 1,> 64,8,> 64,< 1,< 1
CC(C)(O/N=C(\C(=O)N[C@@H]1C(=O)N2C(C(=O)[O-])=C(C[n+]3ccccc3)CS[C@H]12)c1csc(N)n1)C(=O)O [CEFTAZIDIME],,,4,> 64,8,> 64,< 1,> 64,4,> 64,< 1,< 1
CO/N=C(\C(=O)N[C@@H]1C(=O)N2C(C(=O)O)=C(CSc3nc(=O)c(O)nn3C)CS[C@H]12)c1csc(N)n1 [CEFTRIAXONE],,,< 1,16,2,4,< 1,> 64,> 64,> 64,< 1,< 1
